A selection: hits, their analogues and other compounds. The true share with any hit is near 3.7%.
EBV gp42 inh: Epstein-Barr virus gp42 inhibitors, primary screen, biochemical, uHTS, fluorescence polarization. Glycoprotein 42 (Epstein-Barr virus (strain AG876)), Q1HVG2. 220,000 tested, 0.42% active. inhibition, % (tested at 21.74 µM). Fluorescence polarization binding assay, mP read-out; in the data active = inhibition above about 50%
Target sequence (Q1HVG2 whole entry, looked up): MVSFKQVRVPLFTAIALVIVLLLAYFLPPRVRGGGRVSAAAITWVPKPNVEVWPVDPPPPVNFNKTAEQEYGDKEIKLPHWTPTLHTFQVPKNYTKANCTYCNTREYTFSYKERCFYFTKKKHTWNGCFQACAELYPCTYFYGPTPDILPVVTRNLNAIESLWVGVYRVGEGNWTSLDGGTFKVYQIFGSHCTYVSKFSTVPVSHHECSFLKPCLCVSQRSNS
RBBP9 inhibitor: human RBBP9 inhibitors, primary screen, biochemical, fluorescence polarization, FP-Rh probe, HTS | recombinant RBBP9 | Serine hydrolase RBBP9 (Homo sapiens), O75884 | AID 1515, 2009 | inhibition, % at 7.94 µM | 220,000 tested, 0.2% active;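 active = inhibition above the campaign mean of all tested compounds plus 3 SD, cut at about 14% in these data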;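 note: plate controls were DMSO wells with RBBP9 for no effect and wells lacking RBBP9 protein for full effect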
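Assay system: recombinant human RBBP9; Reagent: Serine-hydrolase probe FP-Rh, 375 nM pre-mixing; Doses: 7.94 µM single dose, 0.794% DMSO; Incubation: 30 min then 45 min, 25 °C; Detection: fluorescence polarization (mP), excitation 525 nm, emission 598 nm; Evaluation: percent inhibition from mP, scaled between DMSO and no-protein wells.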
eIF4E 4G PPI: eIF4E–eIF4G protein interaction inhibitors, primary screen, biochemical, uHTS, TR-FRET, eIF4GI fragment; TR-FRET eIF4E-eIF4GI(517-606) binding, 2 h; inhibition, % at 21.7 µM; 220,000 tested, 0.37% active; Eukaryotic translation initiation factor 4E (Mus musculus) + Eukaryotic translation …;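 note: 0% = full FRET control wells and 100% = background wells lacking eIF4GI fragment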
14-3-3 Bad inh: inhibitors of 14-3-3 zeta/Bad binding, primary screen, biochemical, TR-FRET, bovine 14-3-3 zeta; 220,000 tested, 0.71% active; 14-3-3 protein zeta/delta (Bos taurus), P63103; TR-FRET 14-3-3zeta/Dy647-pBad peptide displacement, 1 h; inhibition, % at 21.7 µM; AID 781, 2007;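 active = inhibition above about 70%, limit read from the data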;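 note: 0% = full 14-3-3 plus peptide FRET controls and 100% = background without 14-3-3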
Target sequence (P63103 whole entry, looked up): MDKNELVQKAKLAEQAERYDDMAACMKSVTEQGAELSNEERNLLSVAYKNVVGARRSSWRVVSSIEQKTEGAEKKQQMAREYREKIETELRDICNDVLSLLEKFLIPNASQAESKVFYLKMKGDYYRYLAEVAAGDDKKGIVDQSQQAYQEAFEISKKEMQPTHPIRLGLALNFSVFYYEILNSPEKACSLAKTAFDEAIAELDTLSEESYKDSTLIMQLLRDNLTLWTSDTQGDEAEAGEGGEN
p47phox inh: p47phox/p22phox peptide binding inhibitors, primary screen, biochemical, uHTS, NADPH oxidase regulatory subunit; inhibition, % at 24.7 µM; fluorescence polarization, 2 h; 220,000 tested, 0.53% active; Neutrophil cytosol factor 1 (Homo sapiens), P14598; AID 1274, 2008;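 note: 0% = p47phox with labelled peptide and 100% = labelled peptide alone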
WT yeast gro inh: growth inhibition of WT strain, primary screen, mitochondrial fusion inhibitor project, WT and mutant strains, chemical genetic; mitochondrial fusion phenotypic screen; inhibition, % at 10 µM; 190,000 tested, 2.1% active; AID 1362, 2008; in the data active = inhibition above about 58%; tested in S. cerevisiae
* hit, by the source's call; / = no result given; + = active, no number; [ ] = remark or other dose.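 Rule for the calls, unless noted: active = inhibition above about 30% (limit read from the data); inactive = the rest.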

SMILES	EBV gp42 inh	RBBP9 inhibitor	eIF4E 4G PPI	14-3-3 Bad inh	p47phox inh	WT yeast gro inh
O=C(O)c1cc2ccccc2cc1Nc1ccccc1	-5	-2	12	2	-1	/
Cc1c(C(=O)NCc2ccc3c(c2)OCO3)oc2ccc(Br)cc12	-15	-6	-7	12	-46	62*
COC(=O)c1cc(Br)c(=O)n(-c2ccc(F)cc2)c1	-3	-5	-5	0	31*	-8
CCOC(=O)c1ccc(NC(=O)COc2ccccc2OC)cc1	0	-7	-1	83*	3	27
Cc1ccc(-c2ccc(/C=N/N=C3/NC(=O)C(CC(=O)O)S3)o2)c([N+](=O)[O-])c1 (stereo not drawn)	-3	-4	10	14	-12	-6
O=C1/C(=C\c2ccc(O)cc2)SC(=S)N1c1cccnc1	24	-12	12	33	-1	6
COc1ccc(/C(C)=N/NC(=S)NCCc2ccccc2)cc1	-3	4	1	-13	-9	67
CCOC(=O)c1cc(-c2cccs2)nc2c1c(C)nn2-c1ccccn1	-5	-13	1	11	-12	69*
c1ccc2[nH]c3cc4ncnc4cc3nc2c1	+	-6	4	-3	-3	-9
Cc1nn(CC(=O)Nc2ccc(Cl)cn2)c(C)c1Br	-8	0	1	6	-12	0
O=C(O)c1ccc2c(c1)C(=O)N(c1nccs1)C2=O	-14	-2	4	-1	-2	/
CCOc1ccccc1-c1c2cc(O)c(=O)cc-2oc2cc(O)c(O)cc12	153*	-1	13	1	-262	3
Cc1ccc2c(c1)c1c3n2CCCN(Cc2ccccc2)C3CCC1 (stereo not drawn)	-5	6	2	-1	-8	81*
Cc1nn(Cc2ccccc2)c(=O)c2nn(-c3ccc(Cl)cc3)c(C)c12	10	-4	0	-8	2	36
CCOc1cc2[nH]c(=S)n(CCC(=O)NCc3ccc(OC)cc3)c(=O)c2cc1OCC	0	-3	-21	39	35*	-3
Fc1cc(F)cc(NC(=S)N2CCC(c3ccccc3)C2)c1 (stereo not drawn)	-5	0	3	2	/	21
COc1cccc(N(C(=O)Cn2nnc(-c3cccs3)n2)C(C(=O)NC2CCCCC2)c2ccncc2)c1 (stereo not drawn)	-12	1	-15	14	46*	4
CCOc1cc(CNc2ccc(N3CCCC3)cc2)cc(Cl)c1OC	7	0	35*[fluorescence artefact?]	19	-2	15
CCOC(=O)c1c(C)nc2ccc(Cl)cc2c1-c1ccccc1	8	-1	4	-9	-2	64*
CCOC(=O)CN1CCS(=O)(=O)CC1	-6	-10	-4	-8	-7	-6
Cc1nn(CC(O)CN2c3ccccc3Sc3ccccc32)c(C)c1Br (stereo not drawn)	9	-5	-5	-7	-1	91*
Cc1nc2ccccc2c(=O)n1NC(=O)c1ccccc1Cl	-14	2	-1	0	-12	74*
CCN(Cc1ccccc1)c1ccc(/C=C(\C#N)c2ccccn2)cc1	-16	2	2	11	-10	11
CN1c2ccccc2N(C)C1(C)c1ccccc1	3	-6	42*[fluorescence artefact?]	19	70*	17
COc1ccc(-c2nc3n(c(=O)c2C#N)CCS3)cc1	-10	3	2	-20	-4	-1
SMILES	EBV gp42 inh	RBBP9 inhibitor	eIF4E 4G PPI	14-3-3 Bad inh	p47phox inh	WT yeast gro inh
CCn1cc(C(=O)N2CCc3ccccc32)c(=O)c2cc(S(=O)(=O)N3CCOCC3)ccc21	-14	5	11	-1	5	-14
O=c1[nH]c2ccc(N=Cc3c(O)ccc4cc(Br)ccc34)cc2[nH]1	82*	3	4	64	-37	-4
C=CCNC(=O)c1ccccc1NC(=O)COc1ccccc1	-12	-2	3	-5	-3	-7
COc1ccc(NS(=O)(=O)c2cc(C(=O)O)ccc2C)cc1	-3	-9	0	23	-7	59*
COc1ccc2nc(COC(=O)c3ccco3)c(C(C)=O)[n+]([O-])c2c1	-1	-1	-3	86*[fluorescence artefact?]	8	6
Cc1cc(N2CCCC2)nc2ccc(NC(=S)NCCCN3CCC(C)CC3)cc12	-4	-11	-2	-11	24	-8
O=C(N=Nc1c(O)n(C2OC(=O)c3ccccc32)c2ccccc12)c1ccco1 (stereo not drawn)	6	2	7	52	31*	/
CCOc1cc(NC(=S)NCC2CCCO2)c(OCC)cc1NC(=O)c1cccc(F)c1 (stereo not drawn)	-9	0	0	-7	0	6
CC1CCN(C(=O)/C=C/c2ccc(C(C)(C)C)cc2)CC1	-4	-4	1	-6	-13	62*
O=C(NCc1ccccc1Cl)C(=O)NCC1OCCN1S(=O)(=O)c1cccs1 (stereo not drawn)	-1	-9	0	-19	-13	-24
Cc1ccc(-c2nc3ccsc3c(=O)[nH]2)cc1	8	-7	1	-4	2	-8
O=C(CCn1cnnn1)Nc1ccccc1	-7	-2	3	-5	-8	5
CC(C)Nc1nc(Cl)nc(N(C#N)CN2C(=O)c3ccccc3S2(=O)=O)n1	52*	-9	-1	-4	-16	/
Cc1cc(=O)n2[nH]c(C)c(-c3ccccc3)c2n1	-6	-8	0	6	-6	-3
CCCc1nc(SCC(=O)NNC(=O)c2ccc(OC)cc2)c2ccccc2n1	3	-8	-2	98*	-4	-3
COc1ccc(OC)c(NC(=O)C2CCCC2)c1	-11	0	-4	4	-8	-8
Cc1cc(C)cc(N(CC(=O)NCC2CCCO2)C(=O)CCC(=O)Nc2cc(C)on2)c1 (stereo not drawn)	-13	-5	-2	26	5	99*
CCOC(=O)c1cnc2ccc(OCC)cc2c1NCc1cccnc1	-13	-8	11	4	4	2
COc1ccc(NC(=O)C(=O)N/N=C/c2cccnc2)cc1	-2	-13	85*	-3	-9	/
